Rows were chosen to be rich in hits. Some 0.79% of all compounds tested hit in one or more screens of this group.
bIAP act: bovine intestinal alkaline phosphatase activators, primary screen, biochemical, bovine IAP, CDP-star luminescence; alkaline phosphatase, intestinal [Bos taurus]; purified bovine IAP, 30 min; active compounds read high; fold of DMSO-control signal, blank-subtracted; activation factor at 20 µM; 200,000 tested, 0.17% active;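 active = activation factor of 2 or more at 20 µM, a signal rise over negative controls twice the positive control's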
bIAP inh: bovine intestinal alkaline phosphatase inhibitors, primary screen, selectivity assay for TNAP inhibitor project, biochemical, bovine IAP, CDP-star luminescence; inhibition, % at 20 µM; AID 1019, 2008; 190,000 tested, under 10 active; purified bovine IAP, 30 min;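 active = over 50% inhibition of intestinal alkaline phosphatase at 20 µM in the single-dose screen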
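test system = bovine IAP enzyme | medium = DEA buffer 100 mM, pH 9.8, with MgCl2 1.0 mM, ZnCl2 0.02 mM | detection = luminescence | dosing = single compound dose of 20 µM, 2% DMSO final | incubation = 30 min reaction at room temperature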
mIAP activ: activators of mouse IAP, primary screen, biochemical, luminescence, uHTS. intestinal alkaline phosphatase [Mus musculus]. muIAP, CDP-Star luminescence, 30 min; active compounds read high; 1 = vehicle-only enzyme signal, 0 = enzyme-free wells. activation factor at 10 µM. 330,000 tested, 0.24% active. AID 2805, 2010;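 active = activation factor of at least 2 at 20 µM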
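Assay system: mouse IAP enzyme; reagent: chemiluminescent substrate CDP-Star; dosing: test compounds delivered from DMSO solution; schedule: 30 min at room temperature; measured by: luminescence from enzymatic CDP-Star hydrolysis; controls: DMSO-only wells and no-enzyme negative control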
mIAP inh: inhibitors of mouse IAP, primary screen, biochemical, luminescence, uHTS; inhibition, % at 10 µM; AID 2806, 2010; intestinal alkaline phosphatase [Mus musculus]; 330,000 tested, 0.2% active; purified mouse IAP, CDP-Star luminescence, 30 min;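 active = inhibition of at least 40% at 10 µM in the primary screen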;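 note: plate controls were DMSO with enzyme for no effect and no enzyme wells for full effect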
hIAP block: human IAP inhibitors, primary screen, biochemical, luminescence, uHTS; 330,000 tested, 0.12% active; inhibition, % at 10 µM; Intestinal-type alkaline phosphatase (Homo sapiens), P09923; purified IAP, CDP-Star luminescence, 30 min;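 active = inhibition reaching a set limit with compound at 10 µM in the primary screen, cut at about 35% in these data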;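 note: plate controls were DMSO wells with enzyme for no effect and no-enzyme buffer wells for full effect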
Target sequence (P09923 whole entry, looked up): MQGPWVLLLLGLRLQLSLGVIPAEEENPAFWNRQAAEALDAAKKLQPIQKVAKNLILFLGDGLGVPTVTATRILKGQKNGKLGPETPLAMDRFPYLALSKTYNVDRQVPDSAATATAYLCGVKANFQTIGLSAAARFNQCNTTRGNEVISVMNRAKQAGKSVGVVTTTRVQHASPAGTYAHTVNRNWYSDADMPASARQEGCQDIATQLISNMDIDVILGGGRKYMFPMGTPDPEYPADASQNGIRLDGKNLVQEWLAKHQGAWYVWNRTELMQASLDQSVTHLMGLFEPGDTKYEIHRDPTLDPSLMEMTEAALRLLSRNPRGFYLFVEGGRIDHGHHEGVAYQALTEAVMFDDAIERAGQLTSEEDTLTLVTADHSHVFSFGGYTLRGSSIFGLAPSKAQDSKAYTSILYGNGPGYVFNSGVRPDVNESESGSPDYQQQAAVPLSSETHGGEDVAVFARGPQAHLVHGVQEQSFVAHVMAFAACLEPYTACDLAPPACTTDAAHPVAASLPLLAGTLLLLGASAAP
hIAP activ: human IAP activators, primary screen, biochemical, luminescence, uHTS. Intestinal-type alkaline phosphatase (Homo sapiens), P09923. purified human IAP, CDP-Star luminescence, 30 min; active compounds read high; 1 = vehicle-only enzyme, 0 = enzyme-free background. activation factor at 10 µM. 330,000 tested, 0.16% active;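 active = activation factor of the enzyme at least 2-fold when tested at 20 µM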
Numbers without * were called inactive; i = inactive; nt = no result given.

SMILES | bIAP act | bIAP inh | mIAP activ | mIAP inh | hIAP block | hIAP activ
O=C(COC(=O)c1cn(-c2ccccc2)nc1-c1ccccc1)Nc1ncc(Cl)cc1Cl | nt | nt | 0.95 | 5 | 7 | 0.93
O=C1CC(c2cccc(Br)c2)C2=C(COC2=O)N1 (stereo not given) | 1 | 5 | 0.96 | 4 | -2 | 1
Cc1cc(C)c(S(=O)(=O)Nc2ccc(O)c(Sc3ncn[nH]3)c2)c(C)c1 | 1 | 2 | 0.31 | 69* | 7 | 0.93
CCc1cc(Cn2nc(-c3ccccc3)cc2C(=O)NCc2ccc(C)cc2)on1 | nt | nt | 3.3* | -233 | 23 | 0.77
Cc1cccc(CN2CCC(C(=O)Nc3cccc(-c4cccc(F)c4)c3)CC2)n1 | nt | nt | 1.9 | -88 | 8 | 0.92
COc1ccc(C2Nc3ccccc3C(=O)N2O)cc1CN1CCOCC1 (stereo not given) | 2* | -100 | 0.9 | 10 | -8 | 1.1
CSc1ccc(CCNC(=O)c2cc(-c3ccccc3)c(N3CCOCC3)s2)cc1 | nt | nt | 2.4* | -137 | -52 | 1.5
O=c1c(/C=N/N2CCOCC2)c(C(F)(F)F)[nH]n1-c1ccccc1 | 1 | 4 | 0.96 | 4 | 7 | 0.93
S=C(Nc1ccc(Cl)cc1)NC1CCCCC1 | nt | nt | 1.8 | -81 | 9 | 0.91
O=C(Nc1cccc(F)c1)NC1CC2CCCC(C1)N2C1CC1 (stereo not given) | 1 | -2 | 1.4 | -38 | 6 | 0.94
CCOC(=O)C1CCN(C(=O)C2(NC(=O)Nc3ccccc3Cl)CCCCC2)CC1 | 3.5* | -249 | 1.2 | -23 | -12 | 1.1
Cc1ccc(S(=O)(=O)N(C)C)cc1NC(=S)NC1CCCC(C)C1C (stereo not given) | 1 | 0 | 2.8* | -184 | -12 | 1.1
Cc1ccc(Cl)cc1NC(=O)CN1CCOCC1 | nt | nt | 0.92 | 8 | -6 | 1.1
O=C(Nc1cccc(Cl)c1)c1ccc2ncsc2c1 | nt | nt | 0.94 | 6 | 9 | 0.91
O=C(N/N=C/c1cccs1)c1[nH]ncc1Br | nt | nt | 0.96 | 4 | -29 | 1.3
O=C1[C@H]2[C@@H](c3ccc(Cl)cc3)N3C(=O)N(c4cccc(Cl)c4)C(=O)[C@@]3(Cc3ccccc3)[C@H]2C(=O)N1C1CCCCC1 | nt | nt | 0.98 | 2 | 2 | 0.98
Cn1cnnc1SCC(=O)N1CCN(C(=O)c2ccco2)CC1 | 0.8 | 20 | 1 | -3 | 9 | 0.91
C=CCn1c(=O)/c(=C/c2ccc(C)o2)s/c1=C(/C#N)C(=O)c1ccccc1 | 0.8 | 19 | 0.58 | 42* | 19 | 0.81
COc1ccc(NC(=O)Nc2ccc3c(c2)C(=O)N([C@H](C)CO)C[C@H](C)[C@@H](CN(C)C(=O)Nc2ccc(C(F)(F)F)cc2)O3)cc1 | nt | nt | 2.1* | -111 | -12 | 1.1
OC[C@@H]1[C@@H](c2ccc(Cl)cc2)C(c2ccc(F)cc2)=NN1c1ccccc1 | nt | nt | 2* | -102 | nt | nt
Cc1ccn2c(Nc3ccccc3C)c(-c3ccccn3)nc2c1 | 2.1* | -112 | 0.88 | 12 | -22 | 1.2
COc1cc2c(cc1OC)C(C(=O)Nc1ccc3c(c1)OCCO3)C1c3ccccc3CCN1C2=O (stereo not given) | 2.5* | -146 | 1.9 | -94 | 5 | 0.95
S=C(NCc1ccc(Cl)cc1)Nc1ccccc1Cl | 0.9 | 6 | 1.5 | -52 | 11 | 0.89
COC(=O)c1ccc(C(=O)NC2CCSc3ccccc32)cc1 (stereo not given) | nt | nt | 0.92 | 8 | 3 | 0.97
O=C1c2ccccc2S(=O)(=O)c2cc(N3CCc4ccccc4C3)ccc21 | nt | nt | 0.57 | 43* | 8 | 0.92
SMILES | bIAP act | bIAP inh | mIAP activ | mIAP inh | hIAP block | hIAP activ
Nc1ccc2c(c1)OC1(CCCC1)O2 | 1 | 2 | 0.78 | 22 | 5 | 0.95
CSc1ccc(S(=O)(=O)Nc2ccc(S(=O)(=O)Nc3ccc(C)cc3)cc2)cc1 | 1 | 4 | 0.95 | 5 | 17 | 0.83
CCCc1ccc(C(C)NC(=S)NC2CCCCC2)cc1 (stereo not given) | nt | nt | 2.3* | -130 | -63 | 1.6
c1ccc(-c2c(-c3ccccc3)n(Cc3ccco3)c3ncnc(NCCCn4ccnc4)c23)cc1 | 49* | i | 1.1 | -7 | 3 | 0.97
CCOc1cc(N2CCOCC2)c(OCC)cc1NC(=O)COC(=O)CCOc1cc(C)ccc1C | nt | nt | 0.99 | 1 | 11 | 0.89
COc1cccc(NC(=O)CN(C)S(=O)(=O)c2ccc3c(c2)CCC(=O)N3)c1 | nt | nt | 1.1 | -10 | 18 | 0.82
Cc1ccccc1CSCC(=O)NCc1ccco1 | 2.2* | -124 | 1 | -1 | 6 | 0.94

Screening data (PubChem BioAssay)
